DNMT1 inh: inhibitors of human DNMT1; P26358; DNMT1 molecular beacon, Hinp1I cleavage, fluorescence; inhibition (reported as % activation of signal), % at 10 µM; actives 0.83% (n = 360,000)
Scp-1 inhibitor: blocks human Scp-1 phosphatase activity | inhibition, % at 20 µM | AID 493091 | Recombinant Scp1, phosphopeptide, malachite green phosphate absorbance | Q9GZU7 | actives 0.88% (n = 340,000);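 active = inhibition above about 50% at 20 µM, limit read from the data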;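 note: plate controls were DMSO wells with enzyme for no effect and wells lacking enzyme for full effect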
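Test system: SCP-1 catalytic domain; Buffer or medium: Acidic Tris acetate buffer with magnesium and detergent; Also added: Phosphorylated 17-residue peptide substrate; Compound: single 20 µM dose, 1% DMSO; Schedule: enzyme reaction 45 min at room temperature, colour 5 min, stabilisation 30 min; Signal: Phosphate-binding colour reagent, absorbance read at 630 nm.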
LMPTP inh: blocks human LMPTP phosphatase; P24666; recombinant LMPTP-A, OMFP fluorogenic substrate, fluorescence intensity; inhibition, % at 20 µM; actives 0.22% (n = 360,000);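 active = compounds that cut the enzyme signal by at least half of the control window in the single-dose screen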;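 note: plate controls were DMSO wells with enzyme plus substrate for no effect and substrate without enzyme for full effect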
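Test system – LMPTP-A enzyme · Amount – LMPTP-A at 0.625 nM final in the reaction · Buffer or medium – Bis-Tris pH 6.0, DTT, detergent · Reagent – OMFP 400 µM · Doses – single 20 µM dose · Schedule – reaction 50 min, room temperature, dark · Detection – fluorescence intensity of OMFP turnover product · Evaluation – percent inhibition versus substrate-only and uninhibited controls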
SUMO1 PPI mod: SUMO1-SIM interaction modulation | P63165 | SUMO1 binding to a labelled peptide, TR-FRET, 1 h | inhibition, % at 20 µM | actives 0.33% (n = 360,000) | AID 602429; in the data active = inhibition above about 37%
STEP inh: inhibitors of human striatal-enriched phosphatase STEP; P54829; recombinant STEP, OMFP fluorogenic substrate, fluorescence; actives 0.25% (n = 360,000); inhibition, % at 20 µM;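 active = inhibition at 20 µM, scaled per plate between control wells, above about 37%, limit read from the data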;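 note: 0% = DMSO with enzyme and substrate and 100% = substrate only without enzyme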
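Material: STEP (striatal-enriched tyrosine phosphatase) enzyme, cell-free; Compound dosing: 20 µM single dose in 1% DMSO; Technique: fluorescence read at 480 nm ex / 540 nm em; Times: reaction 20 min, ambient temperature; Medium: 50 mM Bis-Tris pH 6.0 with 2.5 mM DTT and 0.005% Tween 20; Also added: OMFP at 25 µM.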
CSN deneddyl inh: CSN deneddylation inhibition; Purified CSN, SCF-Nedd8-OG deneddylation, fluorescence polarization; inhibition, % at 12.5 µM; actives 0.38% (n = 360,000); AID 651999; Q92905;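 active = pattern-corrected inhibition above about 35%, with an unprinted fluorescence ratio check between 0.5 and 1.5, limit read from the data, passing the limit was not always enough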;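 note: 0% = enzyme with substrate and 100% = substrate without enzyme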
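Material: purified human Csn5 enzyme expressed in HEK293T cells / Medium: Tris buffer pH 7.5, NaCl, DTT, Tween-20, trehalose, ovalbumin / Compound dosing: 12.5 µM single point / Schedule: 90 min incubation of compound, enzyme and substrate at room temperature / Signal: fluorescence polarization of the substrate / Control set: no-enzyme wells high, enzyme-with-substrate wells low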
CSN deneddyl val: validation of inhibitors of human CSN-mediated cullin deneddylation. shares compounds with CSN deneddyl inh. Csn5 deneddylation of SCF-Nedd8OG, fluorescence polarization, 90 min. inhibition, % at 16.6 µM. actives 62% (n = 540);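 note: 0% = DMSO with enzyme and 100% = no enzyme wells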
MMP-2 counter: counter-screen for CSN deneddylation inhibitors: human MMP-2 inhibition. shares compounds with CSN deneddyl inh. recombinant MMP-2, FRET substrate fluorescence, 60 min. inhibition, % at 16.6 µM. actives 33% (n = 540). AID 720655;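 active = corrected plate-normalized z-score of 5 or more, or -5 or less, or inhibition of 15% or more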;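 note: plate controls were DMSO wells with enzyme for no effect and buffer wells lacking MMP-2 for full effect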
Thrombin cntr: counter-screen for CSN deneddylation inhibitors: bovine thrombin inhibition. shares compounds with CSN deneddyl inh. bovine thrombin cleavage of Ub4-pepOG, fluorescence polarization. inhibition, % at 16.6 µM. actives 49% (n = 540). AID 720656;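 active = inhibition at or above a set limit, with a fluorescence interference ratio between 0.5 and a set maximum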
Target sequence (P00735 whole entry, looked up): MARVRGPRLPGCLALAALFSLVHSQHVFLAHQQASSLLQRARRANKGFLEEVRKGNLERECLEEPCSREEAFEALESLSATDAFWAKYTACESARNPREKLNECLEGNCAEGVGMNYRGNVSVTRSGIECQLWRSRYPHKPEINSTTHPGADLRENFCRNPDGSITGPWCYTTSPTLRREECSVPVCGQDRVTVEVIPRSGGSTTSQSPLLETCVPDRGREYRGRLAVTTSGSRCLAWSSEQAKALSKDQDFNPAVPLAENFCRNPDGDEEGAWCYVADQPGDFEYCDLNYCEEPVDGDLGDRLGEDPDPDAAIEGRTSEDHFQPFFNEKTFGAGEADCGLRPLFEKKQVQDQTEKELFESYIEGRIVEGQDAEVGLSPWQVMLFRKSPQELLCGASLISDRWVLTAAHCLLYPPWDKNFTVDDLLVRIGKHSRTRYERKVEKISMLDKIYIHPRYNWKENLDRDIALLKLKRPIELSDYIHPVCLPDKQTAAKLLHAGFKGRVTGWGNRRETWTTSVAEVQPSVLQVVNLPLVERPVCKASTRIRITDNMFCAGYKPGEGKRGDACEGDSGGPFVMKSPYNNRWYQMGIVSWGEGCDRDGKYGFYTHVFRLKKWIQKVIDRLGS
Active calls of the source: *; nt = no result shown; + = active, no number. Sampled rows, rich in hits. Any-hit rate of the full collection: about 2%. Cut-off read from the data, not from the text of the source, unless noted: active = inhibition above about 50%; inactive = the rest.

SMILES	DNMT1 inh	Scp-1 inhibitor	LMPTP inh	SUMO1 PPI mod	STEP inh	CSN deneddyl inh	CSN deneddyl val	MMP-2 counter	Thrombin cntr
CCCCN(C(=O)COC(=O)CSc1cc(C)c2ccccc2n1)c1c(N)n(CCC)c(=O)[nH]c1=O	3.4	-2.2	0.5	3.4	2.7	-3.9	nt	nt	nt
Cc1cnc(C(=O)OCC(=O)Nc2ccccc2[N+](=O)[O-])cn1	-1.1	-10.5	1.0	-23.7	-1.4	2.9	nt	nt	nt
Cn1nc(-c2ccccn2)nc2c(=O)n(C)c(=O)nc1-2	98.0*	-13.9	67.7*	33.6	67.4*	57.0*	28.1	-4.3	-26.5
CC(C)N1CCc2c(sc(NC(=O)c3ccc(S(=O)(=O)N4CCc5ccccc54)cc3)c2C(N)=O)C1	-11.7	-3.0	4.4	-87.3	8.5	46.7*	nt	6.9	-84.3
Cc1cccc(N2CCN(C(=O)c3cn4ccccc4n3)CC2C)c1 (stereo not drawn)	1.1	-9.1	-2.4	-1.1	-3.0	3.5	nt	nt	nt
N#C/C(=C\c1ccc(N2CCOCC2)o1)C(=O)NC1CCCCC1	5.0	-0.8	7.9	-43.9	3.3	77.2*	141.2*	-10.2	64.6*
O=C1/C(=C\c2ccc(O)cc2)SC(=S)N1/N=C/c1ccc(O)cc1	-15.7	-13.9	3.8	2.7	-5.3	93.6*	38.5	-23.1	86.1*
O=C(O)CN1C(=O)/C(=C\c2cc(Br)ccc2OCc2ccc(Cl)cc2Cl)SC1=S	95.3*	31.1	66.7*	78.1*	15.1	36.4*	33.3	2.0	7.8
CC(OC(=O)/C(C#N)=C/c1ccc(N(C)C)cc1)C(=O)N(C)c1ccccc1 (stereo not drawn)	-3.9	nt	5.0	-38.1	-2.7	70.6*	61.5*	-20.1	72.9*
CC1(C)CC[C@]2(C(=O)n3ccnc3)CC[C@]3(C)[C@H](C(=O)C=C4[C@@]5(C)C=C(C#N)C(=O)C(C)(C)[C@@H]5CC[C@]43C)[C@@H]2C1	60.2*	14.6	-2.0	43.7*	1.9	39.3*	55.7*	0.1	7.9
C=CCn1c(O)c(N=Nc2ccccc2O)c2ccccc21	-20.9	-10.6	4.2	-29.7	-3.3	47.2*	+	-5.7	32.5*
CSC1=N/C(=C\c2ccccc2F)C(=O)S1	0.5	-5.9	1.1	-1.9	3.1	3.7	nt	nt	nt
C#CCOCCOCCOCCNc1nc(N2CCN(C(=O)[C@H](C)n3cc(CCC(=O)O)nn3)CC2)nc(N2CCN(C(=O)[C@H](Cc3ccc(O)cc3)n3cc(CCO)nn3)CC2)n1	-1.1	1.9	-1.8	4.6	-0.5	-6.0	nt	nt	nt
CC(C)CNC(=O)C(=O)NCC1OCCCN1S(=O)(=O)c1cccs1 (stereo not drawn)	2.0	4.0	-0.1	3.8	-2.9	1.0	nt	nt	nt
Cc1ccc([N+](=O)[O-])cc1NC(=O)Cc1ccc(F)cc1	0.8	-0.7	-1.1	-2.5	-1.4	-4.4	nt	nt	nt
COc1ccccc1-c1ccc(/C=C2\C=CC(=O)O2)o1	32.6	30.6	4.9	-21.0	-5.0	77.1*	47.5	-26.2	53.2*
COc1cc(C2C(C#N)=C(N)Oc3cc(N(C)C)ccc32)cc2c1OCO2 (stereo not drawn)	-0.3	-1.3	5.1	10.8	-6.8	36.1*	85.6*	2.7	19.7*
Cc1nnc(SCC2=C(C(=O)O)N3C(=O)C(NC(=O)Cn4nc(C(F)F)c(Cl)c4C)C3SC2)s1 (stereo not drawn)	0.4	42.0	1.9	16.2	6.7	8.7	nt	nt	nt
Cc1nc(C(F)(F)F)ccc1C(=O)N1CCC1(C)C(=O)NCc1cccs1 (stereo not drawn)	3.1	nt	-0.6	0.0	0.7	-0.9	nt	nt	nt
CC(=O)c1c(C)oc2ccc(NS(=O)(=O)c3ccc(C)cc3)cc12	3.1	-3.8	2.6	-0.6	-0.2	1.2	nt	nt	nt
CCc1ccc(N2C(=O)CC(N(CC3CCCO3)C(=O)/C=C/C(=O)O)C2=O)cc1 (stereo not drawn)	27.6	0.5	-1.0	2.7	2.8	-4.8	nt	nt	nt
CCOC(=O)c1ccc(S(=O)(=O)Nc2cc(S(=O)(=O)N3CCOCC3)ccc2O)cc1	7.1	-12.2	2.3	4.6	7.3	4.4	nt	nt	nt
O=C(Nc1ccc(C2=NCCN2)cc1)c1ccc(C(=O)Nc2ccc(C3=NCCN3)cc2)c(Cl)c1	-29.1	-17.5	59.3*	86.8*	2.8	114.0*	-48.3	71.9*	-4.1
Cc1cccn2c(=O)c(/C=C3\SC(=S)NC3=O)c(NCCCN3CCOCC3)nc12	-1.9	-9.0	16.2	-24.6	10.1	84.6*	81.1*	-18.2	47.3*
Cn1cc(Br)c(C(=O)Nc2sc3c(c2C(N)=O)CCCC3)n1	-3.2	1.8	2.9	27.3	5.2	4.0	nt	nt	nt
O=C(N/N=C\c1ccc[nH]1)C1COc2ccccc2O1 (stereo not drawn)	2.0	-16.4	-1.6	-1.0	2.7	-4.3	nt	nt	nt
